We go through two molecules from PMC4504105 (Journal of Cancer, 2015).

The test system of data set [1] is 26S proteasomes from PC-3M cells, chymotrypsin-like (CT-L) activity. Description: 26S proteasome activity assay, CT-L. The data set is classed as biochemical. The note with it: 1h; for IC50: read-out: IC50 for CT-L, 26S proteasomes, 37°C.
Data set [2] relates to 26S proteasomes from PC-3M cells, trypsin-like (T-L) activity. The data set is described as follows: 26S proteasome activity assay, T-L. The format is biochemical. The note with it: 1h; for IC50: read-out: IC50 for T-L, 26S proteasomes, 37°C.
Data set [3] addresses T1, 26S proteasomes from PC-3M cells, post-glutamyl peptide hydrolase (PGPH) activity (Homo sapiens, UniProt P28072).
T1 sequence (P28072 35-239): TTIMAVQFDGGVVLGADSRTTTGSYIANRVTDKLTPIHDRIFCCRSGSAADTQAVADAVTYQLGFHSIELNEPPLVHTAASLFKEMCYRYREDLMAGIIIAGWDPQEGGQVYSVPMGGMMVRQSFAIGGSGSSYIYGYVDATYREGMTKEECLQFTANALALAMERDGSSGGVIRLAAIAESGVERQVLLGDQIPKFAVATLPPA
Description: 26S proteasome activity assay, PGPH. The note with it: 1h. The data set is classed as biochemical.

Data set [4] concerns PC-3M cells. The data set is described as follows: Cancer cell proliferation. The data set is classed as cell-based. The gist of the method: (§1)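 PC-3M, […] or Bcap37 cells kept in RPMI 1640 with 10% FBS and 1% penicillin/streptomycin, 37°C, 5% CO2. In 96-well plates, treated 48 h with graded concentrations of test compound or of a reference proteasome inhibitor in parallel. Survival by sulforhodamine B staining. IC50 given as mean ± SD, three independent experiments.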

A further data set concerns HL-60 cells. Description: Cancer cell proliferation. The format is cell-based. The note with it: read-out: IC50, proliferation, 48 h. An outline of the steps:
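HL-60 in RPMI 1640 with 10% FBS and penicillin/streptomycin at 37°C, 5% CO2. Seeded in 96-well format and exposed 48 h to a range of test compound concentrations, with a reference proteasome inhibitor run alongside. Survival by MTT. IC50 reported as mean ± SD over three independent experiments.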

The subject of a further data set is Bel-7740 cells. Description: Cancer cell proliferation. The data set is classed as cell-based. Conditions: read-out: IC50, proliferation, 48 h. The gist of the method:
as §1

Another data set concerns Bcap37 cells. Description: Cancer cell proliferation. The format is cell-based. The note with it: read-out: IC50, proliferation, 48 h. An outline of the steps:
as §1

A further data set concerns PC-3M cell xenograft. Description: PC-3M xenograft tumor model. The format is in vivo, Balb/c male nude mice. Conditions: intraperitoneal, twice weekly, day 37. The gist of the method: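 Male Balb/c nude mice, 4-5 weeks, SPF. 3×10^6 PC-3M cells in PBS injected s.c. into the right flank. At about 0.2 cm3, randomised to 5 groups of 7: saline, reference inhibitor 1.25 mg/kg, test compound 1.25, 2.25 or 3.25 mg/kg. Dosed i.p. twice weekly, 11 times over 36 days. Volume = a×b²/2, measured before each dose; final measurement on day 37.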

Another data set is described as follows: Viscera. The data set is classed as in vivo, Balb/c male nude mice. The note with it: all three doses (1.25, 2.25, 3.25 mg/kg), P>0.05. An outline of the steps:
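Organ index from the PC-3M xenograft mice (male Balb/c nude; saline, reference inhibitor or test compound at 1.25, 2.25, 3.25 mg/kg i.p. twice weekly, 11 doses over 36 days). On day 37, body weight recorded, then mice killed; heart, liver, lung, brain, kidney and spleen excised and weighed. Group means ± SD compared with control by Student's t-test.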

Data set [5] concerns PC-3M cells. The data set is described as follows: Cell cycle assay. The data set is classed as cell-based. Conditions: 48 h.
For data set [6], the system named is proteasome β catalytic sites in PC-3M cells. The data set is described as follows: Proteasome activity profiling in intact cells. The data set is classed as cell-based. Conditions: 12.5-400 nM, 3 h. An outline of the steps:
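PC-3M cells treated 3 h with test compound (12.5-400 nM), washed and harvested; proteasomes extracted as for the activity assay. Lysates labelled with Me4BodipyFL-Ahx3Leu3VS (5 μM) for 1 h at 37°C, boiled in sample buffer. 20 μg protein per lane on 12.5% SDS-PAGE, in-gel fluorescence scan. Band integrated optical density quantified; three independent experiments.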

Data set [7] relates to ubiquitinated and cell cycle proteins in PC-3M cells. Description: Western blot analysis, PC-3M cells. The data set is classed as cell-based. The gist of the method:
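PC-3M cells exposed 48 h to a series of test compound concentrations (12.5-100 nM for cell-cycle proteins), then lysed. 10% SDS-PAGE, nitrocellulose, 5% milk block. Primary antibodies (ubiquitin, wee 1, cyclin B1, p27, p21, GAPDH) overnight at 4°C; anti-mouse/anti-rabbit secondaries; ECL detection. Three independent experiments; Student's t-test against control.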
On the technique in general: Immunoblotting shows a protein as a band on a membrane.

For data set [8], the system named is cell cycle proteins in PC-3M cell xenograft tumors. The data set is described as follows: Western blot analysis, xenograft tumor tissue. The note with it: p<0.05. The data set is classed as in vivo, Balb/c male nude mice. The gist of the method: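 Western blot on PC-3M xenograft tumours from mice dosed i.p. twice weekly. Tissue ground and lysed, whole protein on 10% SDS-PAGE, blotted to nitrocellulose, blocked with 5% milk. Primary antibodies against cyclin B1, p21, p27, wee 1 and others overnight at 4°C, then anti-mouse/anti-rabbit secondaries. ECL imaging; Student's t-test against control.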

Regarding `CC(C)C[C@H](NC(=O)[C@H](Cc1ccc2ccccc2c1)NC(=O)[C@H](CC(C)C)NC(=O)c1cnccn1)B(O)O` [YSY01A, N-(2-Pyrazinecarbonyl)-L-leucine-L-(2-naphthyl)-alanine-L-leucine boronic acid], the IC50 worked out at 0.123 ± 0.018 µM in data set [1]; 1.24 ± 0.077 µM in data set [2]; 0.714 ± 0.044 µM in data set [3] (read-out: IC50 for PGPH, 26S proteasomes, 37°C); 0.15 ± 0.009 µM in the data set on PC-3M cells [4] (read-out: IC50, proliferation, 48 h); 0.17 ± 0.0099 µM in the data set with HL-60 cells; 0.286 ± 0.0132 µM in the data set on Bel-7740 cells. For the same molecule, the IC50 in the data set on Bcap37 cells turned out to be 0.879 ± 0.0182 µM. Also, the CT-L activity inhibited in [1] (various YSY01A concentrations) is reported as 34-86%. In data set [2] (various YSY01A concentrations), the T-L activity inhibited is on record as 12-43%. The PGPH activity inhibited in data set [3] (various YSY01A concentrations) was 12-48%. Moreover, the “Inhibition efficacy relative to PS341” value in the data set with PC-3M cells [4] (48h) was “three times highter”. The figures for the “Tumor growth inhibition (final tumor volume)” value with PC-3M cell xenograft (1.25 mg/kg), with PC-3M cell xenograft (2.25 mg/kg) and in the data set with PC-3M cell xenograft (3.25 mg/kg) were 45.7%, 52.8% and 60.1%, respectively. Moreover, in the data set “Viscera”, the “Impact on viscera index (body, heart, liver, brain, kidney, spleen and lung)” value is reported as “slightly impacted”. The results for the “Increase of cells in the G2/M phase” value with PC-3M cells [5] (50 nM) and in the data set with PC-3M cells [5] (100 nM) were 14% and 44%, respectively. Also, in data set [6], the “β5i, β2, β2i, β1 and β1i/β5 fluorgenic bands” value was “decreased”. In addition, the “Protein (cyclinB1, p21, p27, P-cdc2 (tyr15), wee 1) expression” value in [7] (12.5-100 nM, 48 h, p<0.05 versus control) is “increased”. For the same molecule, the “Concentration causing ubiquitinated protein accumulation” value in data set [7] (48h) turned out to be 25 nM. In addition, the “Protein (cyclinB1, p21, p27, P-cdc2 (tyr15), wee 1) expression from tumor tissue” value in [8] was “enhanced”.

On to `CC(C)C[C@H](NC(=O)[C@H](Cc1ccccc1)NC(=O)c1cnccn1)B(O)O` [PS341, reference compound], for which the IC50 in [1] was 0.071 ± 0.001 µM; in data set [2], 5.35 ± 0.057 µM. Further, in the data set on PC-3M cell xenograft (1.25 mg/kg), the “Tumor growth inhibition (final tumor volume)” value is recorded as 49.6%.
